System: MS2 coat protein
Assay: apparent Kd, MS2 coat protein; higher = weaker binding; RNA-MaP array; FMN 200 µM where present
Outline: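 Green signal from SNAP-549-labelled MS2 coat protein was normalised to red-channel RNA signal and to the median Fmax of control clusters. The protein was titrated from 0.7 or 1.5 nM, doubling to 3 µM, without and then with constant ligand, over designs transcribed by stalled E. coli RNA polymerase on Illumina sequencing-chip clusters, in 100 mM Tris-HCl pH 7.5, 80 mM KCl, 4 mM MgCl2, BSA, DTT, yeast tRNA and Tween-20. The apparent Kd is the median of filtered per-cluster binding-curve fits.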

[1] = designed as: OFF switch for flavin mononucleotide, no ligand
[2] = ligand present: flavin mononucleotide, designed as: OFF switch for flavin mononucleotide
[3] = designed as: ON switch for flavin mononucleotide, no ligand
[4] = ligand present: flavin mononucleotide, designed as: ON switch for flavin mononucleotide

Sequence | apparent Kd [1] | apparent Kd [2] | apparent Kd [3] | apparent Kd [4]
UUAAAUCAUGUAGGAUAUGCAUGGCGAAGCUACGCAGAAGGACAUGAGGAUCACCCAUGUUCGAGGGUCUGAGUACAGAUCCAA | 23.6 nM | 123 nM |  | 
GGUACUCAAAGAGUACCAAUUCGAACAUGAGGAUCACCCAUGUAGGAUAUGCUACUCAAAGAGUAGCAGAAGGACAUGUGCCUA | 15.6 nM | 73.6 nM |  | 
GGCAGACAUGAGGAUCACCCAUGUCAGGAUAUUAGGCGAUCGUCGAUAGACGAUAGCCUGAGAAGGGACAUGCC | 23.8 nM | 54.1 nM |  | 
GUCAUCUCGUGAGGAUAUACAACACUGCUUCGGCAGUGUAUUAAGAUCACAUGAGGAUCACCCAUGUAGAAGGCACGAGCUGAU | 15 nM | 214 nM |  | 
AUUAUAUAGUAAGGAUAUUGAUUAUUAUUUUAACAUGAGGAUCACCCAUGUAGCCUUAUGUAUAACAAGAAGGUACAUUUAUUA | 56.2 nM | 58.4 nM |  | 
UUUCUUGGGCAAGGAUAUCCUGUGCGGUUACGGCUCGUGUCUGUCACAUGAGGAUCACCCAUGUGGGAGAAGGUGCCUGCGGUC | 6.09 nM | 6.78 nM |  | 
GGUACCAUCGCAGGAUAUGGUAUCCUUUGGGUACCAGAAGGGUGAUAACAUGAGGAUCACCCAUGUGGUACCGGGCGUGAGCCC |  |  | 29 nM | 970 nM
GCACCAUUGCAAGGAUAUCCUACAGAGGGUGCAGGAGAAGGUGCAUUGGUGAGACUAUAGGACAUGAGGAUCACCCAUGUACCG |  |  | 68 nM | 32.7 nM
UAGUUGCUAGGAUAUACUUGGGCAACUACUGAACCUAUAUAACAUGAGGAUCACCCAUGUAGAAGGAGCAUAUA | 23.1 nM | 19.1 nM |  | 
AGAUCACAUGAGGAUCACCCAUGUCAGGAUAUGAUACUAUGUACUUCGGUACAUAGUAUCAGAAGGGAUAUAAA | 70.7 nM | 239 nM |  | 
CUCAUGUGAGGAUAUAGUGCGUCUUCUAUUAUUAUUGAGUACUAGAAGGCACAUGAGGAUCACCCAUGUAGCAC | 53.4 nM | 54.3 nM |  | 
GGAGGACAUGAGGAUCACCCAUGUGGAUGAACGCUAGGAUAUGCGUGCAGGAAGAGUGGAGCAGAAGGAGUGGGUU |  |  | 28.2 nM | 23.2 nM
CGGUUGCGAGGAUAUAUGACAUGUUGCGCCGGAACUCCGCCACAUGAGGAUCACCCAUGUAGAAGGCGCAACUU | 14.4 nM | 15.3 nM |  | 
CGAUAACAUAGUUAUCCGUAACGGACAUGAGGAUCACCCAUGUAGGAUAUGUUACUCAACGGGUAACAGAAGGACAUGAGUCUU | 14.4 nM | 41.7 nM |  | 
UUUUUAUUUGCAGGAUAUUGUUUUUUAUUACUUCAAGAAGGGCAUUACAUGAGGAUCACCCAUGUCAUCCUAUGGUUAACUAGU | 9.64 nM | 11.6 nM |  | 
AAAAAAAAUGUGUAGGAUAUCAGUAAAAAUACAUGAGGAUCACCCAUGUUCAAAAAAAAAAAAACUGAGAAGGACGUGGAUGGUCC |  |  | 79 nM | 59.9 nM
GGCGUGUUAGGAUAUCGCGGCGGCGGCGUUUGUUGUUGUUGUGAGAAGGAACAUGAGGAUCACCCAUGUGUGCC | 62.7 nM | 295 nM |  | 
GGCAGACAUGAGGAUCACCCAUGUCGGCCGUUAGGAGGAUAUCGGUGAUAUCUGUCUCGCCGAGAAGGUUUAAUUA |  |  | 11.5 nM | 12.1 nM
GUGGAGUACGUAGGAUAUGUAGGAUAUUCCUACAUGAGGAUCACCCAUGUAUGCAUGGAAGAAGGACAGAAGGACGUGCUCCAG |  |  | 208 nM | 13.5 nM
AUUAUAUAGACAGGAUAUUGAUUAUUAUUUUAACAUGAGGAUCACCCAUGUAGCCUUAUGUAUAACAAGAAGGGUCAUUUAUUA | 151 nM | 190 nM |  | 
